In PubChem BioAssay AID651748 (Johns Hopkins Ion Channel Center, 2012):
The source made the active and inactive calls.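 The calls were made as follows: active = a fitted dose response curve plus choline uptake above 120% of control at 33.3 µM; inactive = the rest.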

biological target: High affinity choline transporter 1 (Homo sapiens) (UniProt Q9GZV3); test: CHT activators enhancing choline uptake, dose response, orthogonal assay for CHT activator project, cell-based, 3H-choline uptake, radioactive, HEK293 CHT LV-AA (AID 651748); conditions: HEK293 hCHT LV-AA cells; series mostly up to 33.3 µM
In short: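 Assay system: CHT LV-AA-expressing HEK293 cells; Medium: HEPES-buffered HBSS, pH 7.4; Reagent: 3H-choline, 50 nM total choline with 10% tritiated; Incubation: 15 min compound pre-incubation then 15 min choline uptake, both 37 °C; Signal: tritium scintillation counting.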

High affinity choline transporter 1 (Homo sapiens), sequence (Q9GZV3 whole entry, looked up): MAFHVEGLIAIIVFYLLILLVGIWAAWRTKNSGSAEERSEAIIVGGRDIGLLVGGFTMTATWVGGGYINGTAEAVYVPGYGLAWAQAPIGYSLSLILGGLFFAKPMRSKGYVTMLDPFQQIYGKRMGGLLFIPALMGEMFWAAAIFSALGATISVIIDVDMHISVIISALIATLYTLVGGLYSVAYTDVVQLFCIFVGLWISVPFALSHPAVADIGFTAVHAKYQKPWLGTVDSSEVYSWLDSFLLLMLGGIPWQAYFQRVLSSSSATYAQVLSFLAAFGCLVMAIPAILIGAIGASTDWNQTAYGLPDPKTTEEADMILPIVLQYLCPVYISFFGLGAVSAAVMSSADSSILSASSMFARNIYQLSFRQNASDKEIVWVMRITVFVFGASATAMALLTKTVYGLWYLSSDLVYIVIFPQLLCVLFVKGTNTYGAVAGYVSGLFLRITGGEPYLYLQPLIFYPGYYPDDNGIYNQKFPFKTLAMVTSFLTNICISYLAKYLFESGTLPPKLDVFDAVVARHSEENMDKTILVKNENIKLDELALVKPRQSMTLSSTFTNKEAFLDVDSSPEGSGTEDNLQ

Row | Structure (SMILES) | outcome
1 | c1ccc(NCc2nc3ccccc3n2CCOc2ccccc2)cc1 | inactive
2 | Cc1ccccc1NCc1nc2ccccc2n1CCOc1ccccc1 | inactive
3 | O=C1N(Cc2cccc(Cl)c2)C[C@@H]2C[C@@H](c3cccn3-c3ccccn3)N3CCC[C@@]123 | inactive
4 | COc1ccc(NCc2nc3ccccc3n2CCOc2ccccc2Cl)cc1 | inactive
5 | Brc1ccc(NCc2nc3ccccc3n2CCOc2ccccc2)cc1 | inactive
6 | CCOc1ccc(NCc2nc3ccccc3n2CCOc2ccccc2)cc1 | inactive
7 | CC(C)CN1CCN(Cc2cccn2-c2ccc(Cl)cn2)CC1CCO (centres undefined) | inactive
8 | Cc1cccc(NCc2nc3ccccc3n2CCOc2ccccc2)c1 | inactive
9 | O=C(c1cccc(C(F)(F)F)c1)C1CCCN(Cc2cccn2-c2ncccn2)C1 (centres undefined) | inactive
10 | COc1ccc(NCc2nc3ccccc3n2CCOc2ccccc2)cc1 | inactive
11 | Clc1ccc(NCc2nc3ccccc3n2CCOc2ccccc2)cc1 | inactive
12 | COc1ccccc1NCc1nc2ccccc2n1CCOc1ccccc1 | inactive
13 | Fc1ccc(NCc2nc3ccccc3n2CCOc2ccccc2)cc1 | inactive
14 | Cc1ccc(NCc2nc3ccccc3n2CCOc2ccccc2)cc1 | inactive
